Laboratory results: ChEMBL document CHEMBL5252642, “Design and synthesis of naturally-inspired SARS-CoV-2 inhibitors” (RSC Med Chem, 2023)
Active and inactive are the calls of the source. The rule behind the calls is not given here.

Tests used:
[1] = test system: SARS-CoV-2; test: Antiviral activity against SARS-CoV-2 BetaCoV/France/IDF0372/2020 infected human A549-ACE2 cells assessed as inhibition of viral replication by qRT-PCR analysis; format: functional, organism-based; settings: Severe acute respiratory syndrome coronavirus 2, BetaCoV/France/IDF0372/2020, A549-ACE2
[2] = Cytotoxicity against human A549-ACE2 cells; format: toxicity, cell-based
Method in brief: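 A549-ACE2 cells (2,000/well) were exposed to compounds for 72 h. Viability was read as CellTiter-Glo luminescence. Controls were 0.5% DMSO and 10 µM camptothecin. Values come from triplicate dose-response curves.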

[3] = (§1) Inhibition of SARS-CoV-2 N-terminus His tagged nsp10/nsp16 complex expressed in Escherichia coli using [3H]SAM as substrate by scintillation proximity assay; design: species or system Severe acute respiratory syndrome coronavirus 2
Method in brief: (§2)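 Compounds were serially titrated from 8 µM to 2 mM DMSO stocks, giving 5% DMSO final. They were preincubated 2 h at 23 °C with 125 nM nsp10–nsp16 (8:1) in 50 mM Tris-HCl pH 7.5, 1.5 mM MgCl2, 1 mM TCEP and 0.01% Triton X-100. Then 0.8 µM RNA and 2 µM SAM (30% 3H-SAM) were added for 30 min at 23 °C. Radioactivity was read. Tests were in triplicate, with curves constrained to 0–100.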

[4] = biological target: Replicase polyprotein 1ab (Severe acute respiratory syndrome coronavirus 2, UniProt P0DTD1); test: (§3) Inhibition of SARS-CoV-2 nsp14 guanine-N7-methyltransferase activity
Method in brief: (§4)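 Compounds were serially titrated from 8 µM to 2 mM DMSO stocks, giving 5% DMSO final. They were preincubated 2 h at 23 °C with 1.5 nM nsp14 in 20 mM Tris-HCl pH 7.5, 0.25 mM MgCl2, 1 mM TCEP and 0.01% Triton X-100. Then 50 nM RNA and 0.25 µM 3H-SAM were added for 20 min. Radioactivity was read. Tests were in triplicate, with SAH as positive control and curves constrained to 0–100.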

[5] = test system: Severe acute respiratory syndrome coronavirus 2; test: as §1; method in brief: as §2
[6] = biological target: Replicase polyprotein 1ab (Severe acute respiratory syndrome coronavirus 2) (UniProt P0DTD1); test: as §3; method in brief: as §4

SMILES	EC50 [1]	CC50 [2]	IC50 [3]	IC50 [4]	inhibition [5]	inhibition [6]
Cc1ccc(S(=O)(=O)N2C[C@@]34CN(C(=O)c5cccs5)C[C@@H](O3)[C@@H]3[C@H]4[C@@]2(C(C)C)CC[C@@H]3O)cc1	16 µM	> 50 µM				
Cc1ccc(S(=O)(=O)N2C[C@@]34CN(CCc5c[nH]c6ccccc56)C[C@@H](O3)[C@@H]3[C@H]4[C@@]2(C(C)C)CC[C@@H]3O)cc1	8.3 µM	13 µM				
Cc1ccc(S(=O)(=O)N2C[C@@]34CN(Cc5ccccc5)C[C@@H](O3)[C@H]3C(=O)C=C[C@]2(C(C)C)[C@H]34)cc1	16 µM	14 µM				
Cc1ccc(S(=O)(=O)N2C[C@@]34CN(C(=O)c5ccc(N)cn5)C[C@@H](O3)[C@@H]3[C@H]4[C@@]2(C(C)C)CC[C@@H]3O)cc1	37 µM	> 50 µM				
Cc1ccc(S(=O)(=O)N2C[C@@]34CN(C(=O)C5CC5)C[C@@H](O3)[C@H]3[C@@H](Oc5ncccn5)CC[C@]2(C(C)C)[C@H]34)cc1	> 40 µM	> 50 µM				
Cc1ccc(S(=O)(=O)N2C[C@@]34CN(C(=O)c5ccc(F)cc5N)C[C@@H](O3)[C@@H]3[C@H]4[C@@]2(C(C)C)CC[C@@H]3O)cc1	14 µM	20 µM				
Cc1ccc(S(=O)(=O)N2C[C@@]34CNC[C@@H](O3)[C@H]3C(=O)CC[C@]2(C(C)C)[C@H]34)cc1	> 50 µM	> 50 µM				
Cc1ccc(S(=O)(=O)N2C[C@@]34CN(Cc5nc6ccccc6s5)C[C@@H](O3)[C@@H]3[C@H]4[C@@]2(C(C)C)CC[C@@H]3O)cc1	6.6 µM	12 µM				
Cc1ccc(S(=O)(=O)N2C[C@@]34CN(Cc5ccccc5)C[C@@H](O3)[C@@H]3[C@H]4[C@@]2(C(C)C)C=C[C@@H]3O)cc1	17 µM	> 50 µM				
Cc1ccc(S(=O)(=O)N2C[C@@]34CN(C)C[C@@H](O3)[C@H]3C(=O)CC[C@]2(C(C)C)[C@H]34)cc1	> 50 µM	> 50 µM				
Cc1ccc(S(=O)(=O)N2C[C@@]34CN(Cc5nc6ccccc6s5)C[C@@H](O3)[C@H]3C(=O)CC[C@]2(C(C)C)[C@H]34)cc1	5.3 µM	37 µM				
Cc1ccc(S(=O)(=O)N2C[C@@]34CN(Cc5ccccc5)C[C@@H](O3)[C@H]3C(=O)CC[C@]2(C(C)C)[C@H]34)cc1	8.4 µM	5.8 µM				
CNC(=O)N1C[C@H]2O[C@]3(C1)CN(S(=O)(=O)c1ccc(C)cc1)[C@]1(C(C)C)CC[C@H](O)[C@H]2[C@H]31	> 50 µM	> 50 µM				
Nc1ncnc2c1ncn2[C@@H]1O[C@H](CSCC[C@H](N)C(=O)O)[C@@H](O)[C@H]1O [S-ADENOSYLHOMOCYSTEINE]			3.9 µM	0.22 µM		
COc1cc(CN2C[C@H]3O[C@]4(C2)CN(S(=O)(=O)c2ccc(C)cc2)[C@]2(C(C)C)CC[C@H](OCCCN(C)C)[C@H]3[C@H]42)cc(OC)c1	1.4 µM	7.7 µM		> 100 µM	inactive	
Cc1ccc(S(=O)(=O)N2C[C@@]34CN(Cc5ccccc5)C[C@@H](O3)[C@H]3[C@@H](Oc5ncccn5)CC[C@]2(C(C)C)[C@H]34)cc1	6.2 µM	6.3 µM				
COc1ccc(CCN2C[C@H]3O[C@]4(C2)CN(S(=O)(=O)c2ccc(C)cc2)[C@]2(C(C)C)C=CC(=O)[C@H]3[C@H]42)cc1	13 µM	6.6 µM				
COCn1ccc(N2C[C@H]3O[C@]4(C2)CN(S(=O)(=O)c2ccc(C)cc2)[C@]2(C(C)C)CC[C@H](O)[C@H]3[C@H]42)nc1=O	> 17 µM	> 50 µM				
COc1ccc(CCN2C[C@H]3O[C@]4(C2)CN(S(=O)(=O)c2ccc(C)cc2)[C@]2(C(C)C)C=C[C@H](Oc5ncccn5)[C@H]3[C@H]42)cc1	> 50 µM					
COc1cc(CN2C[C@H]3O[C@]4(C2)CN(S(=O)(=O)c2ccc(C)cc2)[C@]2(C(C)C)CC[C@H](O)[C@H]3[C@H]42)cc(OC)c1	5.6 µM	13 µM				
COc1ccc(CCN2C[C@H]3O[C@]4(C2)CN(S(=O)(=O)c2ccc(C)cc2)[C@]2(C(C)C)C=C[C@H](O)[C@H]3[C@H]42)cc1	3.7 µM	12 µM			inactive	inactive
Cc1ccc(S(=O)(=O)N2C[C@@]34CN(C)C[C@@H](O3)[C@H]3[C@@H](Oc5ncccn5)CC[C@]2(C(C)C)[C@H]34)cc1	20 µM	17 µM				
Cc1ccc(S(=O)(=O)N2C[C@@]34CN(C(=O)c5cccs5)C[C@@H](O3)[C@H]3[C@@H](Oc5cc(C)nc(N)n5)CC[C@]2(C(C)C)[C@H]34)cc1	> 50 µM	> 50 µM				
